PREPL inhibitor: human PREPL enzyme inhibition. Q4J6C6. inhibition, % at 5.96 µM. 0.68% of 320,000 active. recombinant PREPL, fluorescence polarization activity-based probe; in the data active = inhibition above about 43%;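 also: 0% = enzyme with DMSO and 100% = wells lacking enzyme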
Target sequence (Q4J6C6 whole entry, looked up): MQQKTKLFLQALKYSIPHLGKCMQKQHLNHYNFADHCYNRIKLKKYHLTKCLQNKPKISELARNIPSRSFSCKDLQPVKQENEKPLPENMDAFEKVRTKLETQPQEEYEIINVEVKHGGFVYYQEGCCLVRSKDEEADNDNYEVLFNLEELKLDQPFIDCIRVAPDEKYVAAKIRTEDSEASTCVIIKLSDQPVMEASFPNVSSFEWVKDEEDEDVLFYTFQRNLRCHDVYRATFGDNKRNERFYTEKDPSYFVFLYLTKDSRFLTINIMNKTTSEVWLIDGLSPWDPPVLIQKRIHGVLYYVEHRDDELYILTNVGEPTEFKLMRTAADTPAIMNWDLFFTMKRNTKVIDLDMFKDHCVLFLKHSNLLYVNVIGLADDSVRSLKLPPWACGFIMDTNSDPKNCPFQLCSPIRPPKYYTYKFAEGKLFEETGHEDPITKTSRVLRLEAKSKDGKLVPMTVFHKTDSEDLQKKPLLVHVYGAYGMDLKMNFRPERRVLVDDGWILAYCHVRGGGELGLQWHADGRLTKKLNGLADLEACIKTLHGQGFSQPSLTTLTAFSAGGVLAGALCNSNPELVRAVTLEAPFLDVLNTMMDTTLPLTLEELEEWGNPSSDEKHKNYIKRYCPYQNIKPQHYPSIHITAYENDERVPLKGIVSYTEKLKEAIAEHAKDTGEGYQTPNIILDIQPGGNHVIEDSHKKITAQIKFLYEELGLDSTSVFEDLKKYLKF
RBBP9 inh: inhibitors of human serine hydrolase RBBP9; O75884; recombinant RBBP9, FP-Rh probe fluorescence polarization; inhibition, % at 7.94 µM; 0.2% of 220,000 active; AID 1515;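 active = inhibition above the campaign mean of all tested compounds plus 3 SD, cut at about 14% in these data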;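 also: plate controls were DMSO wells with RBBP9 for no effect and wells lacking RBBP9 protein for full effect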
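Test system: recombinant human RBBP9. Quantity: 2.5 µM RBBP9 dispensing solution, before mixing. Detection: FP readout at 525/598 nm. Reagent: Serine-hydrolase probe FP-Rh, 375 nM pre-mixing. Measure: % inhibition. Control set: DMSO-treated enzyme wells and wells lacking RBBP9. Buffer or medium: Tris-NaCl-Pluronic buffer, pH 8.0. Times: preincubation 30 min plus labeling 45 min at 25 °C.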
SUMO HTRF inh: blocks human SUMOylation mediated by UBC9. inhibition, % at 35 µM. HTRF SUMOylation assay, SAE1/SAE2 + UBC9, in vitro. P63279. 0.36% of 290,000 active; in the data active = inhibition above about 50%, passing the limit was not always enough
UBC13 polyUb: human UBC13 polyubiquitination inhibition. UBC13 polyubiquitin chain formation, TR-FRET. inhibition, % at 20 µM. 0.47% of 330,000 active; in the data active = inhibition above about 45%, passing the limit was not always enough
ALR inh: human ALR oxidase inhibition via reduced H2O2. P55789. purified ALR, DTT oxidation, H2O2 HRP-luminol luminescence. inhibition, % (concentration not given with the values). 3.8% of 290,000 active. AID 485317;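 active = mean replicate inhibition above about 79%, with every replicate also reaching it, limit read from the data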
Rin1-Abl PPI inh: human Rin1-Abl interaction inhibition; P00519+Q13671; TR-FRET Rin1/Abl binding, biochemical; inhibition, % at 7.35 µM; 0.4% of 360,000 active; in the data active = inhibition above about 5%, passing the limit was not always enough
Rin1 Abl conf: Rin1-Abl interaction inhibition confirmation; shares compounds with Rin1-Abl PPI inh; TR-FRET Rin1-Abl binding, purified proteins; inhibition, % at 7.35 µM; 49% of 1,300 active; AID 602124
GFP quench: counter-screen for Rin1-Abl inhibitors: GFP fluorescence quenchers; 8.5% of 1,300 active; shares compounds with Rin1-Abl PPI inh; inhibition, % at 6.75 µM; AID 602125; inhibitors/quenchers counterscreen;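 also: ABL1-eGFP fusion protein alone without its partner RIN1-SBP; 0% = protein with vehicle and 100% = wells lacking protein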
GFP quench dose: GFP fluorescence interference dose response | shares compounds with Rin1-Abl PPI inh | GFP fluorescence interference/quenching counterscreen | IC50, µM | 230 tested, under 10 active | AID 602182; call rule not given here;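 also: ABL1-eGFP fusion protein alone without its RIN1 binding partner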
Starred values were filed as active, the others as inactive; . = no result given. Most compounds without a hit are left out; they make up all but 4.3% or so of the library. Rule as the data show it, unless noted: active = inhibition above about 6.5%; inactive = the rest.

SMILES	PREPL inhibitor	RBBP9 inh	SUMO HTRF inh	UBC13 polyUb	ALR inh	Rin1-Abl PPI inh	Rin1 Abl conf	GFP quench	others
CCN(CC)c1ccc(N=Cc2ccc(N(CC)CC)cc2O)cc1	21	-2	-14	-28	18	11*	0	-2
CC1NC(=O)NC1CCCCCC(=O)Nc1ccc(F)cc1 (centres undefined)	-2	-8	1	-7	1	84*	98*	0	GFP quench dose=>68
CCOC(=O)C(=O)N(C)c1c(CC)nc2c(OCc3ccccc3)cccn12	.	.	.	.	.	-4	.	.
CN/C=C1\C(=O)C(C)(C)Oc2ccc3ccc(=O)oc3c21	8	-1	15	3	10	-2	.	.
COc1ccc(/C=C2/C(=O)N(c3ccccc3)N=C2C)cc1OC	.	.	94	-34	37	18*	1	0
CC1(C2CC2)NC(=O)N(CC(=O)Nc2ccc(SC(F)F)cc2)C1=O (centres undefined)	-22	.	.	9	-5	1	.	.
COc1cccc(C(c2c(C)[nH]n(-c3ccccc3)c2=O)c2c(C)[nH]n(-c3ccccc3)c2=O)c1OC	4	1	93	-34	-54	6.4*	0	-2
CN(C)CCN(C(=O)CCS(=O)(=O)c1ccccc1)c1nc2cc3c(cc2s1)OCO3	-3	.	8	-2	5	4	.	.
Cn1c(=O)c2c(nc(NCc3ccco3)n2C)n(C)c1=O	4	0	19	0	5	-2	.	.
O=C(Nc1ccccc1)c1cc(C2CCCCN2C(=O)CCc2ccccc2)on1 (centres undefined)	.	.	.	.	.	-3	.	.
O=C1c2ccccc2[C@@H]2C[C@@H](O)[C@H](Nc3cccc(Cl)n3)CCN12	.	.	.	.	.	1	.	.
Cc1ccc(NC(=O)CSc2nc(=O)cc(N)n2-c2ccccc2)cc1	2	-11	-7	-8	.	-2	.	.
CC(C)CN1C(=O)NC(NS(=O)(=O)c2ccc(N)cc2)(C(F)(F)F)C1=O (centres undefined)	-2	3	4	0	99*	6.7*	0	0
CC1(c2nnc(-c3ccncc3)o2)CC(c2ccc([N+](=O)[O-])cc2)=NO1 (centres undefined)	.	.	15	-15	.	18*	21*	0
CCC(Cc1ccccc1)NC(=O)c1ccc2nc(N3CCOCC3)sc2c1 (centres undefined)	-3	.	5	-8	.	0	.	.
O=C1C(Nc2ccccc2)=C/C(=N/S(=O)(=O)c2cccs2)c2ccccc21	30	4	49	.	-7	1	.	.
CN(C)Cc1ccccc1CCc1ccccc1	-78	.	.	7	1	-1	.	.
Clc1nc2c(ccc3ccccc32)[nH]1	-9	-7	13	0	.	5	.	.
CCOCCCN(C)C1CCN(C(=O)c2oc3ccccc3c2NC(=O)COc2ccc(F)cc2)CC1	-12	.	8	2	-3	5	.	.
O=C(CCS(=O)(=O)c1ccc(Br)cc1)N1CCN(c2ccccc2Cl)CC1	-3	-3	9	6	-9	9.0*	-1	0
COc1ccc2c(c1)CCCC21NC(=O)N(CC(=O)NCc2cccs2)C1=O (centres undefined)	9	.	.	-18	5	0	.	.
CCCCCCCOC(=O)C1=C(C)Nc2ncnn2C1c1cccs1 (centres undefined)	-6	1	1	4	0	7.5*	-1	-1
Cc1cc(C(F)(F)F)c2c(C)nn(-c3ccccc3)c2n1	0	.	.	13	1	3	.	.
CN(C)C(CNC(=O)c1ccc(NC(=O)CC#N)cc1)c1ccccc1 (centres undefined)	12	-12	4	3	0	10*	6.7*	0
Cc1ccc(NC(=O)CCc2c[nH]c3ccccc23)nc1	-9	.	-23	6	40	3	.	.
CCOc1c(Cl)cc(C(=O)Nc2ccccc2C(=O)O)cc1Cl	-2	-2	3	4	8	13*	19*	1	GFP quench dose=>68
O=C(Nc1ccc(Oc2ccccc2)cc1)C1CCN(c2c3c(nc4ncnn24)CCC3)CC1	9	1	15	10	.	6.0*	12*	0

Compound activity (PubChem BioAssay)
